Source: PubChem
A selection: hits, their analogues and other compounds. The true share with any hit is near 0.54%.
ASAP1 inh = inhibitors of human ASAP1 ArfGAP activity, primary screen, biochemical, fluorescence polarization. ASAP1-stimulated ARF1 GTP hydrolysis, GDP FP detection. actives 0.19% (n = 360,000). AID 624377, 2012. inhibition, % at 16.5 µM; in the data active = inhibition above about 25%;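 also: 0% = vehicle with enzyme and substrate and 100% = no enzyme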
ARFGAP1 inhibitor = inhibitors of rat ARFGAP1 GAP activity, primary screen, biochemical, fluorescence polarization, GDP tracer; ADP-ribosylation factor GTPase-activating protein 1 (Rattus norvegicus), Q62848; Arfgap1-stimulated ARF1 GTP hydrolysis, GDP FP detection; inhibition, % at 16.5 µM; actives 0.26% (n = 360,000);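 active = inhibition above a per-plate limit, mean inhibition of low control wells plus 3 SD, cut at about 25% in these data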;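 also: 0% = DMSO wells with enzyme and 100% = wells lacking Arfgap1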
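Material: truncated rat Arfgap1 GAP domain; Incubation: compound-enzyme preincubation 20 min, reaction 120 min, detection 60 min, 25 °C; Read-out: percent inhibition of Arfgap1-stimulated GTP hydrolysis; Technique: FP, GDP Alexa 633 tracer displaced from anti-GDP antibody, 620/688 nm; Controls: No-Arfgap1 wells (100%) versus DMSO full-reaction wells (0%); Replication: single well per compound.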
PP5 inh = PP5 phosphatase inhibitors, primary screen, biochemical, fluorescence; Serine/threonine-protein phosphatase 5 (Homo sapiens), P53041; purified PP5c, OMFP substrate fluorescence; inhibition, % at 6.7 µM; actives 0.18% (n = 320,000); AID 1987, 2009;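 active = inhibition above the campaign's mean inhibition across all tested compounds plus 3 SD, cut at about 9.5% in these data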;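 also: 0% = DMSO only and 100% = 100 µM cantharidin control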
PKD1 inh = inhibitors of human PKD1 kinase, biochemical, fluorescence polarization. Serine/threonine-protein kinase D1 (Homo sapiens), Q15139. PKD1 kinase fluorescence polarization assay. inhibition, % (no concentration beside the values). actives 0.056% (n = 200,000). AID 797, 2007; in the data active = inhibition above about 50%
Target sequence (Q15139 whole entry, looked up): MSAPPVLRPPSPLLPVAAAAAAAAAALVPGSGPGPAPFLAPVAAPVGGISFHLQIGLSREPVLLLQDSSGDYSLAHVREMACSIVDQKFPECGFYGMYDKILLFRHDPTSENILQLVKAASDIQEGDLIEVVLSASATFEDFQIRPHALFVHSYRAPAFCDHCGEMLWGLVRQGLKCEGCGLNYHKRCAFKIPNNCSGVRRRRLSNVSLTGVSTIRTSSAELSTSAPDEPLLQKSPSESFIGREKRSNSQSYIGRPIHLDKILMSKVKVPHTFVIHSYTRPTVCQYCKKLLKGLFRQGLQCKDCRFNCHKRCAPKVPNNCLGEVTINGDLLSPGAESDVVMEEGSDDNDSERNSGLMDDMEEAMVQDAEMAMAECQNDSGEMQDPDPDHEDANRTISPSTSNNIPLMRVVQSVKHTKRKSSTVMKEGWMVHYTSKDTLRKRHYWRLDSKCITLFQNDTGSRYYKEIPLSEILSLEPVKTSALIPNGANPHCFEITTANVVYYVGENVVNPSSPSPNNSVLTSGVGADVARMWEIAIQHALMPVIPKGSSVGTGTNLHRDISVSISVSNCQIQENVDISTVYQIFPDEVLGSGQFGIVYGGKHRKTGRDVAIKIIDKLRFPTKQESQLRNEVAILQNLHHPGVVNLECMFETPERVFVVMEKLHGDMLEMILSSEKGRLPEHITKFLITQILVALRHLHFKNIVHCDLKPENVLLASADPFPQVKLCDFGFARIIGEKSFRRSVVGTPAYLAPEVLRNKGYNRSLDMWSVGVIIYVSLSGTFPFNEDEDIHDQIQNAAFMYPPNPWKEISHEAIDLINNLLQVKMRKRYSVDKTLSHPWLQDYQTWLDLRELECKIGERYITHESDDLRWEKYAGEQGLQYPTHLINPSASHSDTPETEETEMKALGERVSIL
ARFGAP1 inh conf = ARFGAP1 inhibitor hit confirmation, biochemical, fluorescence polarization, triplicate | shares compounds with ARFGAP1 inhibitor | ARFGAP1-stimulated ARF1 GTP hydrolysis, GDP tracer FP | inhibition, % at 16.5 µM | actives 30% (n = 890) | AID 651608, 2012;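 active = average inhibition over triplicates above the hit cutoff set in the earlier primary screen, cut at about 25% in these data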;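 also: 0% = Arfgap1 plus ARF1-GTP with DMSO and 100% = wells lacking Arfgap1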
The depositor's hits bear a star.

For CCOC1=C2CN(S(=O)(=O)c3ccc(C)cc3)C(c3cccc(Cl)c3)CC2N(S(=O)(=O)c2ccc(Cl)cc2)C(c2ccccc2)C1 (stereo unspecified) the results were ASAP1 inh 2 and ARFGAP1 inhibitor 19.
Screening COC(=O)C1=C(C)N(Cc2ccccc2C(F)(F)F)C(=NCc2cc(OC)c(OC)c(OC)c2)NC1c1ccc(Cl)cc1 (stereo unspecified) returned ASAP1 inh 0 and ARFGAP1 inhibitor -4.
`Cc1ccc2nc(SCC(=O)Nc3cccc(F)c3)nc(=O)n2c1` gave ASAP1 inh 32*, ARFGAP1 inhibitor 54*, PP5 inh -2 and ARFGAP1 inh conf 47*.
For O=C(c1ccccc1)c1sc(Nc2ccc3c(c2)OCO3)nc1-c1ccccc1 the results were ASAP1 inh 5 and ARFGAP1 inhibitor 0.
Cc1nc(CSc2ccc(Cl)cc2)cc(N2CC(C)OC(C)C2)n1 (stereo unspecified) was read as ASAP1 inh -10, ARFGAP1 inhibitor 25*, PP5 inh 2, PKD1 inh -1 and ARFGAP1 inh conf 5.
Screening COC(=O)[C@]12C[C@H](CC(=O)NCc3cccc4ccccc34)C(=O)N(Cc3ccc4c(c3)OCO4)C1=C[C@H](C(C)(C)C)O[C@@H]2C returned ASAP1 inh -3 and ARFGAP1 inhibitor 0.
Cc1cc(C)n2nc(SCC(=O)N/N=C/c3ccccc3F)nc2n1 was read as ASAP1 inh 4, ARFGAP1 inhibitor 27*, PP5 inh 1, PKD1 inh -1 and ARFGAP1 inh conf 0.
For C[C@@H]1CN([C@H](C)CO)C(=O)CCCn2nncc2CO[C@H]1CN(C)S(=O)(=O)c1ccc(F)cc1 the results were ASAP1 inh 8 and ARFGAP1 inhibitor -2.
Screening CCOc1cc(/C=C/C(=O)Nc2ccc(C(=O)NCCN(CC)CC)cc2)ccc1OCC(C)C returned ASAP1 inh 22, ARFGAP1 inhibitor 28*, PP5 inh 1, PKD1 inh 6 and ARFGAP1 inh conf 26*.
For O=C(Oc1cccnc1)c1ccccc1[N+](=O)[O-] the results were ASAP1 inh -14, ARFGAP1 inhibitor 25*, PP5 inh 4, PKD1 inh 7 and ARFGAP1 inh conf 6.
Screening CO[C@@H]1[C@H](O)CC[C@]2(O)CN(c3ccc(F)cc3)[C@](C)([C@H](O)CC=C(C)C)[C@@H]12 returned ASAP1 inh -2 and ARFGAP1 inhibitor -5.
Brc1ccc(-c2noc3c2-c2nc(-c4ccccc4)sc2CC3)cc1 was read as ASAP1 inh 15, ARFGAP1 inhibitor 27*, PP5 inh 3 and ARFGAP1 inh conf -1.
Screening COc1cccc(-c2cc(C(=O)Nc3cnn(Cc4ccccc4C)c3)no2)c1 returned ASAP1 inh 11, ARFGAP1 inhibitor 11, PP5 inh 0 and PKD1 inh -5.
`CC(C)Cc1ccc(C(C)NC(=O)Cc2ccc(S(=O)(=O)N3CCOCC3)s2)cc1` (stereo unspecified) gave ASAP1 inh 1, ARFGAP1 inhibitor 25*, PP5 inh 1 and ARFGAP1 inh conf 4.
For CC(C)CCC(C)NC(=O)Cc1ccc(S(=O)(=O)N2CCOCC2)s1 (stereo unspecified) the results were ASAP1 inh 4, ARFGAP1 inhibitor 14 and PP5 inh 0.
For Nc1c(S(=O)(=O)c2cccs2)c2nc3ccccc3nc2n1CCc1ccccc1 the results were ASAP1 inh -12, ARFGAP1 inhibitor -3, PP5 inh 4 and PKD1 inh 6.
CC(C)[C@H](NC(=O)c1ccc(Cl)cc1Cl)C(=O)N1CCC[C@H]1C(=O)NCCc1ccccc1Cl was read as ASAP1 inh -5 and ARFGAP1 inhibitor 13.
For CC(Sc1nnc2ccccn12)C(=O)NCc1ccc2c(c1)OCO2 (stereo unspecified) the results were ASAP1 inh 4, ARFGAP1 inhibitor 6, PP5 inh -1 and PKD1 inh 0.
Screening COc1ccc(/C=C/c2nc(N)nc(-c3ccccc3O)n2)cc1OC returned ASAP1 inh 21, ARFGAP1 inhibitor 30*, PP5 inh 6, PKD1 inh 7 and ARFGAP1 inh conf 38*.
CN(C(=O)[C@H]1O[C@@H](n2cnc3c(=O)[nH]c(N)nc32)[C@H](O)[C@@H]1O)C1CCCCC1 was read as ASAP1 inh -3 and ARFGAP1 inhibitor 10.
Screening COc1cccc(CC(=O)N2CCN(C(=O)C(=O)c3ccc(OC)c(OC)c3)CC2)c1 returned ASAP1 inh 7 and ARFGAP1 inhibitor 6.
Cc1ccc(NC(=O)N2CC(C)OC(C)C2)cc1[N+](=O)[O-] (stereo unspecified) was read as ASAP1 inh -2, ARFGAP1 inhibitor 33* and ARFGAP1 inh conf -1.
COC(=O)/C(C#N)=C/c1ccc(C)o1 was read as ASAP1 inh 7, ARFGAP1 inhibitor 25*, PP5 inh 7, PKD1 inh -8 and ARFGAP1 inh conf -4.
For Cc1ccc2nc(SCC(=O)Nc3cccc(Cl)c3)nc(=O)n2c1 the results were ASAP1 inh 17, ARFGAP1 inhibitor 31*, PP5 inh 2 and ARFGAP1 inh conf 50*.
Cc1ccc(NC(=O)CSc2nnc(CNC(=O)C34CC5CC(CC(C5)C3)C4)n2-c2ccc(F)cc2)cc1 was read as ASAP1 inh -2, ARFGAP1 inhibitor 29*, PP5 inh 4, PKD1 inh 7 and ARFGAP1 inh conf 4.
Screening COc1ccc(CCNC(=O)CN(c2ccccc2OC)S(C)(=O)=O)cc1 returned ASAP1 inh -1, ARFGAP1 inhibitor 28*, PP5 inh 0, PKD1 inh -9 and ARFGAP1 inh conf -6.
`CCOc1ccc2oc(C(=O)OCC(=O)N3CC(C)OC(C)C3)c(C)c2c1` (stereo unspecified) gave ASAP1 inh 18, ARFGAP1 inhibitor 26*, PP5 inh 0 and ARFGAP1 inh conf 33*.
`Cc1ccc(S(=O)(=O)N2CCOCC2)cc1NC(=O)COC(=O)c1ccc(Br)cc1` gave ASAP1 inh 6 and ARFGAP1 inhibitor -10.
For COc1ccc(C=NNC(=O)NN=Cc2ccc(OC)c(OC)c2)cc1OC the results were ASAP1 inh 6, ARFGAP1 inhibitor 38* and ARFGAP1 inh conf 55*.
For CCO[C@@H]1OC(C(=O)O)=C[C@H](c2csc3ccccc23)[C@H]1CCCO the results were ASAP1 inh 5, ARFGAP1 inhibitor 1, PP5 inh -1 and PKD1 inh 4.
Screening CC1CNCCN1S(=O)(=O)c1cccc2cnccc12 (stereo unspecified) returned ASAP1 inh 8, ARFGAP1 inhibitor -4, PP5 inh -1 and PKD1 inh 20.
For COc1ccc(CN(CCN(C)C)c2ccccn2)cc1 the results were ASAP1 inh 4, ARFGAP1 inhibitor 5, PP5 inh 1 and PKD1 inh -7.
Screening O=C1NC(c2ccccc2)=C(c2nc3ccccc3s2)C(c2ccc(F)cc2)N1 (stereo unspecified) returned ASAP1 inh 11, ARFGAP1 inhibitor 32*, PP5 inh 6, PKD1 inh -1 and ARFGAP1 inh conf 2.
